Assay outcomes as filed in PubChem.
HSP90 refold inh: blocks HSP90-mediated luciferase refolding in reticulocyte lysate | inhibition, % at 5.6 µM | AID 1789 | Rabbit reticulocyte lysate, luciferase refolding luminescence, 3 h | 290,000 tested, 0.91% active;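 active = inhibition above the screen-wide mean plus 3 SD, computed separately per campaign, cut at about 16% in these data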;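 note: 0% = DMSO wells and 100% = 60 µM geldanamycin wells; inhibitors lower the luminescence because luciferase stays unfolded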
SENP6 block: inhibitors of human SENP6 protease; AID 2599; inhibition, % at 10 µM; 330,000 tested, 1.8% active; Recombinant SENP6 catalytic domain, aminoluciferin luminescence; Q9GZR1;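 active = inhibition above about 50% at the single tested dose, limit read from the data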;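 note: plate controls were DMSO wells with enzyme for no effect and DMSO wells lacking enzyme for full effect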
SENP7 inh: inhibitors of human SENP7 protease; Q9BQF6; recombinant SENP7, Z-RLRGG-aminoluciferin luminescence, 40 min; inhibition, % at 5 µM; 330,000 tested, 1.5% active;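 active = inhibition above about 50% at the single test dose, limit read from the data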;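 note: plate controls were DMSO with enzyme for no effect and no enzyme buffer wells for full effect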
SENP8 block-1: inhibitors of human SENP8 protease | Q96LD8 | purified SENP8, Z-RLRGG-aminoluciferin cleavage, luminescence | inhibition, % at 10 µM | 330,000 tested, 1.2% active; in the data active = inhibition above about 50%
Target sequence (Q96LD8 whole entry, looked up): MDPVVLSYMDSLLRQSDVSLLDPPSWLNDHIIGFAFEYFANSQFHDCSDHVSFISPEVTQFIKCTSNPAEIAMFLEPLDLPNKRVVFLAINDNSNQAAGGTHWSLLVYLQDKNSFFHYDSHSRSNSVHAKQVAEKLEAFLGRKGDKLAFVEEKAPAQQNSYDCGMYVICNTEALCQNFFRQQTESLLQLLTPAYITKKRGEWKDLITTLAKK
SENP1 FRET inh: SENP1 (human) catalytic domain inhibition. Q9P0U3. recombinant SENP1 catalytic domain, CyPet-SUMO1-YPet FRET cleavage. inhibition, % at 10 µM. 360,000 tested, 0.21% active;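 active = inhibition at least 30% at 10 µM, raw YFP signal under a set limit, fluorescence ratio 0.5 to 1.5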;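 note: 0% = enzyme with DMSO and 100% = no enzyme wells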
Target sequence (Q9P0U3 419-644 limits assumed): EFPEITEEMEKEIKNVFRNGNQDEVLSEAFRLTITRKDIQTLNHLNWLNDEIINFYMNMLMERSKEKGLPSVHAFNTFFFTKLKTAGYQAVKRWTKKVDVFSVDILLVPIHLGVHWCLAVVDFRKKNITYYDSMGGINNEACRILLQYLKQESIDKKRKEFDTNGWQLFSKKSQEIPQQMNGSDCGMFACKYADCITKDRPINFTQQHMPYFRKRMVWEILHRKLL
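Test system: recombinant human SENP1 catalytic domain, His6-tagged / Medium: pH 8 Tris buffer with EDTA, NaCl, BME, BSA, NP40, catalase / Also added: SUMO1 FRET substrate flanked by Cypet and Ypet, 25 nM / Times: 50 min reaction at room temperature / Signal: FRET, CFP and YFP emission / Control set: no-enzyme low control and enzyme-plus-DMSO high control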
SENP8 block-2: SENP8 (human) protease inhibition; AID 602440; recombinant SENP8, Nedd8 substrate fluorescence; Q96LD8; inhibition, % at 20 µM; 360,000 tested, 0.64% active; in the data active = inhibition mostly above about 40%, no sharp cut-off; inactive = mostly below about 27%
HSP90 confirm: confirmation of HSP90 inhibitors | shares compounds with HSP90 refold inh | rabbit reticulocyte lysate, luciferase refolding luminescence, 3 h | inhibition, % at 5.9 µM | 2,300 tested, 64% active; in the data active = inhibition above about 18%;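 note: 0% = vehicle wells and 100% = reference inhibitor wells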
luciferase ctr: counter-screen for HSP90 inhibitors: inhibitors of firefly luciferase | 2,300 tested, 48% active | inhibition, % at 5.9 µM | purified native firefly luciferase, luminescence | shares compounds with HSP90 refold inh;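 active = inhibition above the mean inhibition of all tested sample wells plus 3 SD, cut at about 10% in these data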;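 note: 0% = DMSO with luciferase and 100% = wells lacking luciferase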
* marks the source's active call; other numbers are inactive results; · = no result shown. Only some compounds are listed: those with a hit (about 2.9% of all), similar ones and a draw of the others.

SMILES	HSP90 refold inh	SENP6 block	SENP7 inh	SENP8 block-1	SENP1 FRET inh	SENP8 block-2	HSP90 confirm	luciferase ctr
Cc1cc(C=C2C(=O)N(C)C(=S)N(C)C2=O)c(C)n1C1CCCCC1	4	4	-2	-3	37	41*	·	·
O=C1C(=O)c2ccccc2-c2ccccc21	11	97*	97*	93*	1	108*	·	·
Cc1cc(C(=O)OCC(=O)Nc2ccc(F)cc2)c(C)n1C1CC1	·	3	3	5	-9	10	·	·
CC(=O)NC1=C(N2CC2C)C(=O)C(NC(C)=O)=C(N2CC2C)C1=O (stereo not drawn)	·	·	·	·	1	65*	·	·
CN1CCN(c2c(F)cc([N+](=O)[O-])c(N)c2Br)CC1	-2	-8	-4	-3	3	25	·	·
CC1CCN(C(CC(=O)c2ccccc2)C(=O)c2ccccc2)CC1 (stereo not drawn)	·	·	·	·	1	-100	·	·
Cc1nc2c(=O)n(C)c(=O)nc-2n(C)n1	78*	87*	96*	96*	49*	132*	80*	83*
COc1cc(C2c3cc4c(c(O)c3CC3COC(=O)C32)OCO4)cc(OC)c1OC (stereo not drawn)	·	·	·	·	2	6	·	·
CCOc1cc(/C=C2\C(=O)NC(=O)N(CCc3ccc(F)cc3)C2=O)ccc1O	38*	16	4	3	-12	28	7	8
CN1CCN(c2cc(N3CCCCCC3)c(F)cc2[N+](=O)[O-])CC1	-3	-5	-3	-16	1	22	·	·
COC(=O)N1Cc2ccccc2-n2nncc2C1	·	·	·	·	1	4	·	·
COc1ccc(-n2c(-c3ccccc3F)nc3ccccc3c2=O)cc1	·	·	·	·	-1	11	·	·
O=[N+]([O-])c1ccccc1Cl	·	-26	-8	-13	-1	4	·	·
CN1CCN(c2cccc3c2C(=O)c2ccccc2C3=O)CC1	19*	·	·	·	1	23	20*	1
COC(=O)C1=C(c2cc3ccccc3s2)C[C@@H]2CC[C@H]1N2C(=O)NCc1ccc(F)cc1	·	-16	-6	10	2	9	·	·
COC(=O)C1=C(c2ccc(OC(F)(F)F)cc2)C[C@@H]2CC[C@H]1N2C(=O)NCCOc1ccccc1Cl	·	-14	-6	-14	2	12	·	·
CNC(=O)Oc1ccc(-c2cn3cc(C)ccc3n2)cc1	56*	81*	79*	67*	2	-300	68*	52*
CC(C)(C)NC(=O)CN1CCCN(C(=O)COc2ccc(Cl)c3ccccc23)CC1	·	0	4	4	1	6	·	·
CCn1c(C)c(C(=O)Nc2ccc(OC)cc2)c2cc(OC)ccc21	-3	-16	-2	-16	0	20	·	·
C=CCN1C(=O)NC(=O)/C(=C/c2c(CCN(C)C(=O)c3ccccc3)cc3c(c2OC)OCO3)C1=O	-1	-20	-8	-1	3	54*	·	·
Cc1ccc(OC(=O)N(C)C[C@H]2OCc3cnnn3CCCC(=O)N([C@H](C)CO)C[C@@H]2C)cc1	·	·	·	·	1	6	·	·
COc1ccc2c(c1)C13CCN4CC5=CCOC6CC(=O)N2C1C6C5CC43 (stereo not drawn)	·	·	·	·	3	26	·	·
O=C1CC=C2C3CC4N(CCC45c4cc(O)c(O)cc4N1C25)CC3=CCBr (stereo not drawn)	·	·	·	·	-3	59*	·	·
CCCC(=O)NC1=C(N2CC2)C(=O)C(NC(=O)CCC)=C(N2CC2)C1=O	·	·	·	·	4	66*	·	·
CCCC(=O)Nc1ccc(N2CCN(CC)CC2)c(Cl)c1	0	-28	-3	3	0	14	·	·
SMILES	HSP90 refold inh	SENP6 block	SENP7 inh	SENP8 block-1	SENP1 FRET inh	SENP8 block-2	HSP90 confirm	luciferase ctr
CN1CCN2c3ccc(N)cc3CC3(C(=O)NC(=O)NC3=O)C2C1 (stereo not drawn)	20*	·	·	·	5	11	-1	-15
Nc1ccccc1C(=O)OCC(=O)c1ccc2c(c1)OCCO2	1	95*	98*	95*	2	-140	·	·
COC(=O)C1C=C2c3cccc4[nH]cc(c34)CC2N(C)C1 (stereo not drawn)	8	54*	18	38	·	·	·	·
COc1ccccc1-n1c(-c2cccs2)nc2ccccc2c1=O	17*	-14	-3	-9	-1	2	0	-10
CCC(CO)NC(=O)C1C=C2c3cccc4[nH]cc(c34)CC2N(C)C1 (stereo not drawn)	1	13	-6	4	39	-394	·	·
COC1C(O)C(C)OC(OC2C(Oc3cccc4c(O)c5c(=O)oc6ccc(C)c7c(=O)oc(c34)c5c67)OC(C)C(O)C2O)C1O (stereo not drawn)	·	·	·	·	-34	-466	·	·
O=C(O)CC1OCC=C2CN3CCC45C6=CC(=O)C(=O)C([N+](=O)[O-])=C6NC4C1C2CC35 (stereo not drawn)	35*	·	·	·	19	112*	72*	-2
Cc1ccc(-n2c(O)c(/C=N/Nc3ccccc3)c(=O)[nH]c2=O)cc1C	1	-3	-11	-12	·	·	·	·
CCOC(=O)c1c(C)[nH]c(C)c1C(=O)C(Cc1ccccc1)N(C)C (stereo not drawn)	22*	1	3	-2	-1	6	-1	-6
COc1ccc(N/N=C/c2c(O)n(-c3ccc(C)c(C)c3)c(=O)[nH]c2=O)cc1	19*	1	4	-1	5	11	29*	-6
COc1ccc(C2CC(c3c(O)n(CCc4ccccc4)c(=O)[nH]c3=O)=NN2)cc1OC (stereo not drawn)	-2	5	-10	-1	0	33	·	·
c1ccc(CN2CCN(Cc3ccc4ccccc4c3)CC2)cc1	17*	13	7	2	1	6	·	·
CCOP(=S)(NN(Cc1ccccc1)C(=O)c1ccccc1)OCC	42*	-8	9	1	2	7	5	0
CC(C)C[C@H]1C(=O)N2CCC[C@H]2[C@]2(O)O[C@](NC(=O)[C@@H]3C=C4c5cccc6[nH]cc(c56)C[C@H]4N(C)C3)(C(C)C)C(=O)N12	·	51*	21	36	-34	-396	·	·
CC(C)(C)c1ccc(O)c(N=Cc2c(O)ccc3ccccc23)c1	30*	23	10	7	-26	15	30*	-6
Cc1nn(CC(=O)N2CCC3(CC2)OCCO3)c(=O)c2cc3ccccc3n12	-6	7	4	-9	0	-204	·	·
C[C@]12CC[C@@H]3c4ccc(O)c(O)c4CC[C@H]3[C@@H]1CC[C@@H]2O	2	-2	4	13	-1	45*	·	·
CC1CN(c2ccc([N+](=O)[O-])c3cccnc23)CC(C)N1 (stereo not drawn)	-2	4	-1	-3	-52	39	·	·
